An excerpt weighted towards active compounds, which were near 3% of everything screened.
Wee1 degr inh: Wee1 degradation inhibitors, primary screen, cell-based, HeLa, Wee1K328M-luciferase, luminescence; Wee1-like protein kinase (Homo sapiens), P30291; 1.2% of 220,000 active; AID 1321, 2008; reporter increase, % at 5 µM; HeLa Luc-Wee1K328M stability; 100% = proteasome inhibitor MG132 effect;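 active = activation above the mean of all tested compounds plus 3 SD, set per screening run, cut at about 8.8% in these data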;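 note: cells exposed to compound for 20 h before luminescence read; 0% = DMSO alone and 100% = MG132 at 30 µM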
NPY-Y2 PAM-ag: NPY-Y2 potentiators or agonists, primary screen, cell-based; Neuropeptide Y receptor type 2 (Homo sapiens), P49146; cells expressing NPY-Y2, potentiator/agonist read-out; activation, % at 3.6 µM; 0.45% of 220,000 active; AID 1359, 2008; in the data active = activation above about 27%;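 note: cells stimulated with NPY near EC25 plus isoproterenol at EC100; 0% = vehicle plus submaximal agonist and 100% = vehicle plus saturating agonist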
Target sequence (P49146 whole entry, looked up): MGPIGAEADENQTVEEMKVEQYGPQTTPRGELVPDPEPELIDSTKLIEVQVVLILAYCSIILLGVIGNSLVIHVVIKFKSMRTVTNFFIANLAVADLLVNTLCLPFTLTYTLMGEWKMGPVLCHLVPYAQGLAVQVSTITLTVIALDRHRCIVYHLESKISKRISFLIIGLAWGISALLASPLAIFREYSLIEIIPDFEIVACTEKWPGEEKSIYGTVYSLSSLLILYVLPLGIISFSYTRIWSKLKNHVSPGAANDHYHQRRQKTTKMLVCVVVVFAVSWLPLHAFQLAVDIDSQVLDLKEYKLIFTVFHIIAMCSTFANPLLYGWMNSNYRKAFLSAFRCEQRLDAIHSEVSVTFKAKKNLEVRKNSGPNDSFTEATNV
Hsp70 activator: Hsp70 transcriptional activators, primary screen, cell-based, HeLa, Hsp70 promoter luciferase, luminescence, 10 µM. HeLa Hsp70 promoter luciferase reporter; scaled: vehicle 0, proteasome-inhibitor control 100%. activation, % at 10 µM. 0.04% of 200,000 active. AID 1203, 2008;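 active = activation above the mean across all tested compounds plus 3 SD, cutoff set per campaign, cut at about 5.5% in these data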;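 note: 100% = MG132 at 30 µM as the positive control and 0% = DMSO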
NPY Y2 blocker: NPY-Y2 receptor antagonists, primary screen, cell-based; 0.99% of 140,000 active; inhibition, % at 2.7 µM; AID 793, 2007; NPY-Y2 expressing cells, antagonist mode; Neuropeptide Y receptor type 2 (Homo sapiens), P49146; in the data active = inhibition above about 17%;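 note: 0% = vehicle with agonist challenge and 100% = reference antagonist with challenge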
NPY-Y1 PAM-ag: NPY-Y1 receptor potentiators or agonists, primary screen, cell-based; AID 1304, 2008; NPY-Y1 expressing cells, potentiator/agonist activation; Neuropeptide Y receptor type 1 (Homo sapiens), P25929; 0.37% of 220,000 active; activation, % at 3.6 µM; in the data active = activation above about 33%, passing the limit was not always enough;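 note: cells stimulated with NPY at EC10 then isoproterenol at EC100; 0% = low agonist plus stimulus and 100% = saturating agonist plus stimulus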
NPY-Y1 antag: NPY-Y1 receptor antagonists, primary screen, cell-based. Neuropeptide Y receptor type 1 (Homo sapiens), P25929. HEK293-CNG Y1 cells, membrane potential fluorescence; NPY at EC95, then isoproterenol. inhibition, % at 3.6 µM. 1% of 200,000 active. AID 1040, 2008;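 active = inhibition above the campaign mean inhibition of all tested compounds plus 3 SD, cut at about 20% in these data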;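 note: 0% = DMSO wells given NPY plus isoproterenol and 100% = isoproterenol alone without NPY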
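Material: Y1- and CNG-channel-expressing HEK293 cells / Probe or stimulus: NPY 25 nM then isoproterenol 1 µM plus Ro 20-1724 25 µM / Doses: 3.6 µM single dose, DMSO 0.4% / Schedule: compound incubation 1 h at room temperature, readout 45 min post-stimulation / Signal: membrane potential fluorescence / Benchmarks: isoproterenol-only wells as full block versus NPY-plus-isoproterenol wells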
The depositor's hits bear a star.

For CCN(C(=O)COC(=O)c1cc(-c2ccccc2)nc2ccc(Br)cc12)C1CCS(=O)(=O)C1 (stereo not given) the results were Wee1 degr inh 9.2*, NPY-Y2 PAM-ag -13.6, Hsp70 activator -0.3, NPY-Y1 PAM-ag -27.2 and NPY-Y1 antag 12.5.
Screening CNC(=O)c1cc(C(=O)c2c(Cl)cccc2Cl)c[nH]1 returned Wee1 degr inh 2.9, NPY-Y2 PAM-ag -7.9, Hsp70 activator -0.4, NPY-Y1 PAM-ag -5.3 and NPY-Y1 antag -1.6.
Screening Cc1cc(C)c2cc3c(N)c(C(=O)N4CCc5ccccc5C4)sc3nc2c1 returned Wee1 degr inh -1.8, NPY-Y2 PAM-ag -21.5, Hsp70 activator -0.1, NPY Y2 blocker 2.5, NPY-Y1 PAM-ag -11.6 and NPY-Y1 antag -1.1.
CCOc1cc(C2C(C(=O)c3ccco3)=C(O)C(=O)N2CCc2ccccc2)ccc1O (stereo not given) was read as Wee1 degr inh 0.5, NPY-Y2 PAM-ag -24.1, Hsp70 activator 0.3, NPY Y2 blocker 35.8*, NPY-Y1 PAM-ag -30.6 and NPY-Y1 antag 39.2*.
`Cc1ccc(C(=O)NC(=S)Nc2ccc3c(c2)OCCO3)c(C)c1` gave Wee1 degr inh -1.1, NPY-Y2 PAM-ag -22.8, Hsp70 activator -0.1, NPY Y2 blocker 8.2, NPY-Y1 PAM-ag -17.2 and NPY-Y1 antag 21.7*.
Screening CCCc1cc(=O)oc2cc(OCc3ccc(OC)cc3)c(Cl)cc12 returned Wee1 degr inh 4.0, NPY-Y2 PAM-ag 0.8, Hsp70 activator -0.3, NPY Y2 blocker 5.3, NPY-Y1 PAM-ag -31.7 and NPY-Y1 antag 4.8.
`Cc1c(NC(=O)c2cc3c(s2)CCCC3)c(=O)n(-c2ccccc2)n1C` gave Wee1 degr inh -2.6, NPY-Y2 PAM-ag -8.8, Hsp70 activator 0.2, NPY-Y1 PAM-ag 10.1 and NPY-Y1 antag -4.5.
`O=C(CN1CCN(Cc2ccccc2F)C1=O)NCCc1ccc(Cl)cc1` gave Wee1 degr inh -0.6, NPY-Y2 PAM-ag -5.0, Hsp70 activator -0.4, NPY Y2 blocker 3.1, NPY-Y1 PAM-ag -20.2 and NPY-Y1 antag 4.3.
Cc1ccccc1CS(=O)(=O)Cc1ccc(C(=O)NCc2cccnc2)o1 was read as Wee1 degr inh 3.0, NPY-Y2 PAM-ag 2.4, Hsp70 activator -0.3, NPY Y2 blocker -2.5, NPY-Y1 PAM-ag 6.0 and NPY-Y1 antag -0.1.
`CCOC(=O)CSc1nc2ccc(N)cc2s1` gave Wee1 degr inh 0.3, NPY-Y2 PAM-ag 34.2*, Hsp70 activator -0.8, NPY Y2 blocker 2.3, NPY-Y1 PAM-ag 55.8* and NPY-Y1 antag -8.2.
For CCOc1ccc2oc(-c3ccccc3)c(C(=O)N(C)C)c2c1 the results were Wee1 degr inh 6.6, NPY-Y2 PAM-ag 8.9, Hsp70 activator 0.0, NPY Y2 blocker 2.5, NPY-Y1 PAM-ag 21.0 and NPY-Y1 antag 3.3.
Screening O=C(c1ccc(COc2ccccc2Cl)o1)N1N=C(C(F)F)CC1(O)C(F)F (stereo not given) returned Wee1 degr inh 10.6*, NPY-Y2 PAM-ag 12.8, Hsp70 activator -0.3, NPY Y2 blocker -4.2, NPY-Y1 PAM-ag 6.8 and NPY-Y1 antag -6.3.
`O=C(CSc1nc(C2CC2)nc2ccccc12)NCc1ccc2c(c1)OCO2` gave Wee1 degr inh 1.9, NPY-Y2 PAM-ag -6.1, Hsp70 activator -0.3, NPY Y2 blocker 0.7, NPY-Y1 PAM-ag 7.5 and NPY-Y1 antag 1.0.
`COc1ccc(-n2c(SCC(=O)Nc3cc(C(=O)O)ccc3C)nc3ccccc3c2=O)cc1Cl` gave Wee1 degr inh -0.7, NPY-Y2 PAM-ag 0.0 and NPY-Y1 PAM-ag 14.1.
For CC(C)OCc1c(C(=O)Nc2nccs2)oc2ccccc12 the results were Wee1 degr inh 10.6*, NPY-Y2 PAM-ag -17.0, Hsp70 activator -0.3, NPY-Y1 PAM-ag 1.9 and NPY-Y1 antag 4.8.
COc1ccc(CC(=O)NNS(=O)(=O)c2ccccc2)cc1OC was read as Wee1 degr inh 2.0, NPY-Y2 PAM-ag 4.3, Hsp70 activator -0.2, NPY-Y1 PAM-ag 13.7 and NPY-Y1 antag -0.1.
O=C1CC(C(=O)Nc2ccccc2)S/C(=N\N=C\c2ccco2)N1 (stereo not given) was read as Wee1 degr inh -1.3, NPY-Y2 PAM-ag 3.0, Hsp70 activator 0.2, NPY Y2 blocker 5.6, NPY-Y1 PAM-ag -32.7 and NPY-Y1 antag 7.0.
`COc1ccc(CNC(=O)C(C#N)c2nc3ccccc3nc2N2CCN(C)CC2)cc1` (stereo not given) gave Wee1 degr inh 2.9, NPY-Y2 PAM-ag -13.4, Hsp70 activator -0.6, NPY Y2 blocker 17.7*, NPY-Y1 PAM-ag -16.5 and NPY-Y1 antag 11.0.
`O=C(c1ccc2c(c1)OCO2)N(CC1CCCO1)C1(C(=O)NC2CCCCC2)CCCCC1` (stereo not given) gave Wee1 degr inh 3.1, NPY-Y2 PAM-ag -6.5, Hsp70 activator -0.1, NPY Y2 blocker 29.4*, NPY-Y1 PAM-ag -9.9 and NPY-Y1 antag 21.9*.
For O=C(O)CSc1nc2sc3c(c2c(=O)n1-c1ccccc1)CCC3 the results were Wee1 degr inh 5.4, NPY-Y2 PAM-ag -33.3 and NPY-Y1 PAM-ag -29.1.
For Cc1cccc(C(=O)N2CCN(Cc3ccc4c(c3)OCO4)CC2)c1 the results were Wee1 degr inh 9.3*, NPY-Y2 PAM-ag 3.7, Hsp70 activator -0.3, NPY Y2 blocker -0.7, NPY-Y1 PAM-ag 0.7 and NPY-Y1 antag 4.7.
`C=CCc1cccc(/C=N/NC(=O)c2ccccc2OC)c1O` gave Wee1 degr inh 8.9*, NPY-Y2 PAM-ag -19.8, Hsp70 activator -0.2, NPY-Y1 PAM-ag -16.4 and NPY-Y1 antag 11.8.
`C=CCn1c(SC(C)C(=O)NCc2ccc3c(c2)OCO3)nnc1C1CCCCC1` (stereo not given) gave Wee1 degr inh 0.7, NPY-Y2 PAM-ag -14.9, Hsp70 activator 0.1, NPY Y2 blocker 20.1*, NPY-Y1 PAM-ag -9.8 and NPY-Y1 antag 27.6*.
Nc1cc(=O)[nH]c(SCC(=O)Nc2ccc3c(c2)CCC3)n1 was read as Wee1 degr inh 9.6*, NPY-Y2 PAM-ag -0.5, Hsp70 activator 0.1, NPY-Y1 PAM-ag 10.9 and NPY-Y1 antag -2.1.
Screening COC(=O)C(C)N1C(=O)S/C(=C/c2cc(C)n(C(C)C)c2C)C1=O (stereo not given) returned Wee1 degr inh 9.4*, NPY-Y2 PAM-ag -11.1, Hsp70 activator -0.1, NPY Y2 blocker 1.6, NPY-Y1 PAM-ag 8.0 and NPY-Y1 antag 5.9.

High-throughput results as filed in PubChem BioAssay.
